According to ChEMBL document CHEMBL1143938, “Synthesis and antiviral activities of novel chiral cyanoacrylate derivatives with (E) configuration” (2008):
Calls of active or inactive are those of the source. No cut-off for these calls is given here.

Assays:
Tobacco mosaic virus [1] = assay: Antiviral activity against TMV-infected tobacco leaves assessed as curative effect against viral disease at 500 mg/L; type: functional
Tobacco mosaic virus [2] = assay: Antiviral activity against TMV-infected tobacco leaves assessed as protection against viral infection at 500 mg/L; type: functional
Tobacco mosaic virus [3] = assay: Antiviral activity against TMV-infected tobacco leaves assessed as viral inactivation at 500 mg/L; type: functional
Nicotiana tabacum [4] = assay: Effect on accumulation of PR1a mRNA in tobacco leaf on day 2; type: functional, organism-based
Procedure, shortened: (§1)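 Leaf RNA came from water-, TMV- and treated-plus-TMV tobacco. PR-1a and PR-5 were amplified by semi-quantitative PCR (annealing 58 °C; 1.5% agarose, ethidium bromide) and by real-time PCR. Real-time values were taken relative to β-actin by ΔΔCT, n = 4, in triplicate.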

Nicotiana tabacum [5] = assay: Effect on accumulation of PR5 mRNA in tobacco leaf after 12 hrs; type: functional, organism-based; procedure, shortened: as §1
Nicotiana tabacum [6] = assay: Effect on accumulation of PR1a mRNA in tobacco leaf upto […] after 1 day; type: functional, organism-based; procedure, shortened: as §1
Nicotiana tabacum [7] = assay: Stimulation of leaf size in Nicotiana tabacum relative to water treated control; type: functional, organism-based
Nicotiana tabacum [8] = assay: Stimulation of L-phenylalanine ammonia-lyase level in Nicotiana tabacum assessed as per mg of protein after 7 days; type: functional
Procedure, shortened: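 TMV-inoculated Nicotiana tabacum treated at 500 ppm and sampled at 1, 3, 5 and 7 days. Water and TMV-only treatments served as controls. Leaves were homogenized on ice in 5 mM 2-mercaptoethanol-boric acid buffer (pH 8.8) and centrifuged, and enzyme activity was read in the supernatant. PAL was expressed per mg protein. Means of n = 3, with one-way ANOVA and LSD.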

Nicotiana tabacum [9] = assay: Stimulation of peroxidase activity in Nicotiana tabacum after 5 days
Nicotiana tabacum [10] = assay: Effect on accumulation of PR5 mRNA in tobacco leaf upto […] after 1 day; type: functional, organism-based; procedure, shortened: as §1

SMILES: CNCC(=O)N[C@@H](CO)C(=O)N[C@H]1C(O)[C@@H](O)[C@H](n2ccc(N)nc2=O)O[C@@H]1C(N)=O (single isomer, unassigned) [NINGNANMYCIN]
- Activity (Tobacco mosaic virus [1]): 57.8%
- Activity (Tobacco mosaic virus [2]): 100%
- Activity (Tobacco mosaic virus [3]): 50%

SMILES: CCOC(=O)/C(C#N)=C(\NCc1ccccc1)N[C@H](C)c1ccc(F)cc1
- Activity (Nicotiana tabacum [4]): Active
- Activity (Nicotiana tabacum [5]): Active
- Activity (Nicotiana tabacum [6]): Active
- Activity (Nicotiana tabacum [7]): Active
- Activity (Tobacco mosaic virus [1]): 64%
- Activity (Nicotiana tabacum [8]): 5.88 EU/mg
- Activity (Tobacco mosaic virus [2]): 65.7%
- Activity (Nicotiana tabacum [9]): Active
- Activity (Nicotiana tabacum [10]): Active
- Activity (Tobacco mosaic virus [3]): 49.5%
